Source: PubChem BioAssay (Johns Hopkins Ion Channel Center)
KCNQ1 pot – potentiators or activators of KCNQ1 channel, primary screen, cell-based, thallium flux, high-throughput; Potassium voltage-gated channel subfamily KQT member 1 (Homo sapiens), P51787; CHO-K1 KCNQ1, thallium flux FluxOR fluorescence; active compounds read high; B-score at 10 µM; actives 0.35% (n = 310,000);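 active means fluorescence ratio B-score, a plate-corrected score, at least three library SD, with initial intensity B-score within 5 SD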
Target sequence (P51787 whole entry, looked up): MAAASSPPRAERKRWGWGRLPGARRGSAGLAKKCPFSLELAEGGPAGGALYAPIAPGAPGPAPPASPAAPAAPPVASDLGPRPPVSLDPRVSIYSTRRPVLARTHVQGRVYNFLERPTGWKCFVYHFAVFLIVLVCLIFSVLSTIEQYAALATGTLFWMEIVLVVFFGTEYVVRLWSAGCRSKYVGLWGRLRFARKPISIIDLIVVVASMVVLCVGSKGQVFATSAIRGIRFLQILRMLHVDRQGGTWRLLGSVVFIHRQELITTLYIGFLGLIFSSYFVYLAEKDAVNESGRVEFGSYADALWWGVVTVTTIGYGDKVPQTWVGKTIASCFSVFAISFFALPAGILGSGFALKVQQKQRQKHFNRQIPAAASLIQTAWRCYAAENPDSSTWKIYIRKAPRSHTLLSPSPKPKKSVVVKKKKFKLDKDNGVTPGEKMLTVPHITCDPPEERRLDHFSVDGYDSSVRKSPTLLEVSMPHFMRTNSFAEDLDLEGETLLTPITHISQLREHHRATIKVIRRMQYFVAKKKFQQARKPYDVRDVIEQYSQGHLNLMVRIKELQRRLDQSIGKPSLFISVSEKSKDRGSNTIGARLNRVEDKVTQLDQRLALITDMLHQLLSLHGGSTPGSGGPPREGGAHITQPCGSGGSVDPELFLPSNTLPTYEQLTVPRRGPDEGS
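System: Stable KCNQ1 CHO-K1 line | Incubation: 90 min dye loading and 20 min compound exposure, both at room temperature | Measure: Ratio B score | Medium: Assay buffer for compound exposure, DMSO matched across wells | Compound dosing: Single-concentration screen | Probe or stimulus: K+/Tl+ depolarizing stimulus | Measured by: Kinetic FluxOR fluorescence, 10 s baseline plus 110 s post-stimulus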
KCNQ1 block – inhibitors of human KCNQ1 channel, primary screen, cell-based, thallium flux, high-throughput; B-score at 10 µM; CHO-K1 KCNQ1, FluxOR thallium flux fluorescence; active compounds read high; Potassium voltage-gated channel subfamily KQT member 1 (Homo sapiens), P51787; actives 1.3% (n = 310,000);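 active means compounds whose thallium flux B-score, printed positive for inhibition, exceeds three library SD while starting fluorescence stays within three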;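 further: channel opened by potassium depolarization with thallium stimulus after 20 min compound exposure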
hERG rescue – hERG rescue from dofetilide block, primary screen, cell-based, CHO-hERG, FluxOR thallium flux, dofetilide IC70; dofetilide IC70 present; activation (rescue from dofetilide block), less the hit threshold, % at 10 µM; Voltage-gated inwardly rectifying potassium channel KCNH2 (Homo sapiens), Q12809; actives 0.51% (n = 310,000);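 active means activation above the mean of controls blocked by dofetilide plus 5 SD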;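 further: thallium influx through hERG after potassium depolarization seen as dye fluorescence rise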
KCNK9 inh – KCNK9 potassium channel inhibitors, primary screen, HEK293 cells, thallium flux; Potassium channel subfamily K member 9 (Homo sapiens), Q9NPC2; FluxOR thallium flux fluorescence; active compounds read low; B-score at 10 µM; actives 1.2% (n = 310,000); AID 488922, 2010;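 active means ratio B-score over 3 SD below the library mean, with starting fluorescence within 5 SD of its mean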;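 further: negative B-score means less thallium flux so channel inhibition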
KCNK3 inh – human KCNK3 channel inhibitors, primary screen, CHO cells, FluxOR thallium flux, B-score; actives 0.84% (n = 340,000); B-score at 10 µM; FluxOR fluorescence; active compounds read low; Potassium channel subfamily K member 3 (Homo sapiens), O14649;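 active means B-score under library mean minus 4 SD, starting fluorescence ratio at most library mean plus 5 SD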;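 further: more negative B-score means stronger inhibition of thallium flux through KCNK3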
Kir21 block – inhibitors of mouse Kir2.1 inward-rectifier potassium channel; B-score at 10 µM; actives 0.85% (n = 310,000); HEK293-Kir2.1, FluxOR thallium flux fluorescence; active compounds read low; AID 1672, 2009; Inward rectifier potassium channel 2 (Mus musculus), P35561;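 active means fluorescence ratio B-score at or below minus 3 SD of library scores, with starting-brightness B-score within 2 SD, cut at about -4.2 in these data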;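 further: channel flux triggered by added potassium and thallium sulfate stimulus; B-score of peak minus minimum fluorescence over baseline after thallium stimulus; more negative B-score means stronger Kir2.1 block with less thallium influx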
KCNK9 block conf – KCNK9 potassium channel inhibitors, confirmation, HEK293 cells, thallium flux, duplicate | shares compounds with KCNK9 inh | FluxOR thallium flux fluorescence | inhibition, % at 10 µM | actives 43% (n = 4,900);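 active means thallium signal inhibited by more than 5 SD of the compound-free buffer control wells, on both duplicate plates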;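 further: 0% = assay buffer control wells without compound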
Kir2-1 spec – mouse Kir2.1 channel inhibition, confirmation, selectivity assay for KCNK9 modulator project, cell-based, HEK293, thallium flux; inhibition, % at 10 µM; actives 4% (n = 4,900); shares compounds with KCNK9 inh; Kir2.1 cells, FluxOR thallium flux fluorescence; AID 492993, 2010;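 active means thallium signal drop more than 5 SD beyond the mean of the no-compound control wells, seen in both duplicate plates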;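 further: signal is fluorescence rise after thallium addition divided by baseline fluorescence; plate controls were assay buffer only for no effect and full block by chlorpromazine control for full effect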
HEK293 Tl ctr – thallium flux in non-induced HEK293 cells, confirmation, counter-screen for KCNK9 inhibitor project, cell-based, second counter screen, non-induced KCNK9-HEK293. shares compounds with KCNK9 inh. FluxOR thallium flux. inhibition, % at 10 µM. actives 40% (n = 4,900). AID 492997, 2010;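 active means thallium signal drop beyond 5 SD of the untreated control mean, on both duplicate plates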;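 further: plate controls were buffer only IC0 wells for no effect and SID17386958 at its maximal inhibitory level for full effect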
Active calls of the source: *; i = inactive; / = no result shown. A selection: hits, their analogues and other compounds. The true share with any hit is near 3.7%.

SMILES	KCNQ1 pot	KCNQ1 block	hERG rescue	KCNK9 inh	KCNK3 inh	Kir21 block	KCNK9 block conf	Kir2-1 spec	HEK293 Tl ctr
Cc1ccc(/C=N/N=C2\SCC(=O)N2CC2CC2)cc1	i	i	-2.8	i	i	-1.15	/	/	/
NC(N)=Nc1nc(-c2ccccc2)c2ccccc2n1	i	i	-20.8	-9.61*	i	-3.39	27.0%*	i	i
c1ccc(CSc2nnc(-c3sccc3-n3cccc3)o2)cc1	i	i	-10.0	-8.27*	i	1.11	i	i	35.0%*
Cc1occc1C(=O)NNC(=O)c1ccccc1[N+](=O)[O-]	i	i	-5.3	i	i	-0.24	/	/	/
COc1cccc(OCC(=O)Nc2cc(Cl)ccc2Oc2ccccc2)c1	i	i	-8.1	i	i	-1.4	/	/	/
Cc1ccc2nc(-c3ccccn3)cc(C(=O)NCCc3ccc(F)cc3)c2c1	i	i	-3.1	i	i	1.28	/	/	/
CCC(=O)N1CCN(c2ccc(NC(=O)c3cc4ccccc4o3)cc2Cl)CC1	i	i	-17.4	i	i	0.36	/	/	/
O=C(O)C1CCCC[C@H]1C(=O)Nc1ncc([N+](=O)[O-])s1 (stereo not given in full)	/	/	/	/	i	/	/	/	/
CC(=O)CCC1C2C(O)C(C(C)C)C(OC(=O)/C=C/c3ccccc3)CC12C (stereo not given)	i	i	-9.6	i	i	0.78	i	i	i
CC(=O)Nc1ccc(NCC(=O)c2ccccc2)cc1	i	i	-6.7	i	i	0.52	/	/	/
Cc1ccc(S(=O)(=O)c2c(C)cc(C)nc2Cl)cc1	i	i	-11.5	i	i	-2.21	/	/	/
Cc1ccc(-c2cc(C(=O)Nc3ccc(S(=O)(=O)Nc4onc(C)c4C)cc3)c3ccccc3n2)cc1	i	i	-25.5	i	i	0.03	i	i	i
CC1CN(c2cc(-c3ccccc3)c3ccccc3n2)CC(C)O1 (stereo not given)	i	i	-6.8	i	i	-1.05	i	i	i
CC(SC1=NCCS1)C(=O)Nc1nnc(-c2ccc(Br)cc2)s1 (stereo not given)	i	i	-5.7	-17.9*	i	1.22	i	i	22.5%*
COc1ccc(C(=O)c2coc3ccc(O)c(CN4CCCCC4)c23)cc1	i	i	-10.5	i	i	-3.82	i	i	i
CCOc1ccccc1N(C)S(=O)(=O)c1ccc2c(c1)CCN2C(=O)CCC(=O)O	i	i	-6.6	i	i	0.5	/	/	/
CCOC(=O)c1c(NC(=O)CSc2nnc(-c3ccc(Cl)cc3)o2)sc2c1CCC2	i	i	-11.4	i	i	-1.07	i	i	i
